Experimental data from the RNAGym collection of RNA variant scans (doi:10.1126/science.aae0568).
Variants at the floor of the assay were thinned out.

B1: tRNA (parent)
chain: GUUCCGUUGGCGUAAUGGUAACGCGUCUCCCUCCUAAGGAGAAGACUGCGGGUUCGAGUCCCGUACGGAACG

Variants of: B1
Test: yeast fitness relative to wild type (ratio to wild type); higher = fitter; tRNA-Arg(CCU), competitive growth, 37 C, YPD
Outline: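 Variants of the tRNA-Arg(CCU) gene, chemically synthesised with a 3% per-site mutation rate at 69 sites, were placed at the native genomic locus in Saccharomyces cerevisiae. The pooled strains were competed in YPD at 37°C for 24 hours in six parallel replicates. Gene amplicons from the start population and from each end population were read by 100-nucleotide paired-end sequencing. Darwinian fitness relative to wild type came from changes in genotype frequencies; genotypes needed ≥ 100 starting reads, and estimates < 0.5 were set to 0.5.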

Variant	yeast fitness
C24A C30U A45G A57U	0.6
G9U C11G U32G G56A	≤ 0.5
C33G C34G C46U	0.547
A15U C49G C55U A65U	0.56
A15G G23A C60U	≤ 0.5
G56C G58A	0.607
C22U U59C	0.778
C11G C24U U35A	0.622
C30A C49A	0.699
A20U C33A C66A	≤ 0.5
G10C U54C G56A	≤ 0.5
G23A U47C C55U A69C	≤ 0.5
A14C A37C A65U	≤ 0.5
U7C U32G	0.576
A40C A70U	0.797
U19A C29G U54C	≤ 0.5
C33U G39C U59C C61A C62U	≤ 0.5
A37C C60G C62G	≤ 0.5
G12A G25A C60A	≤ 0.5
C22U C49U	0.816
A40U G56C	0.651
C5A C11G C27U G41C	≤ 0.5
A14U U35C U53G	0.634
C34G G44C	0.652

Variant	yeast fitness
C4U G23C C30G	≤ 0.5
A21G C27U A69U	0.772
A21C A45U G48C C62U	≤ 0.5
U13A U59A	0.827
U26C C30G A43U G50A	≤ 0.5
U64C	0.985
U2G G10C A70C	≤ 0.5
U7C A21U C30U C33G A70U	≤ 0.5
G10A C31A C61U	≤ 0.5
A45G G51A U59C	≤ 0.5
U28A C31A G44A	0.568
C31G A45G G56U	0.561
A15U C29A C34G U59A A69C	≤ 0.5
U7C G9C G23A A36C C66A	0.544
C4G G6A C11U C61U	≤ 0.5
C22U A42G C55G A70U	0.556
U2C C22U	0.842
U2A G48C	0.92
A36G C49G A70G	0.53
C31U G41U G56A	0.686
A20G A40C	0.803
A36C G67A	0.607
G12C U32G C33G U47C A57C	≤ 0.5
C22A C29U U53A C66U	≤ 0.5

Variant	yeast fitness
U3A A36U A43G G52C	≤ 0.5
C4A U13A G18A G52A C55G A69U	≤ 0.5
C31U A37C C55U A65U A70G	≤ 0.5
G25A G39A	0.973
U7A A42U A45G A57C A69U	≤ 0.5
C4U C5G A37C	≤ 0.5
U26C A36U A45U G52C A57U	≤ 0.5
A15U C30U A37G	≤ 0.5
C4U C31G C55U	0.579
C29G U54C	0.664
A20U A36U	0.639
G6A A14G U35C A36G A45U	≤ 0.5
A15C A43G C46A G68A	≤ 0.5
C11U C24U C29G G38A A40C C61A A65G	≤ 0.5
A14G G56U A65U G68C	≤ 0.5
G10A G38A A57G	≤ 0.5
U2C C30U C31A A40U C49A	≤ 0.5
C4G G17A C22A G38A C49U U53C	≤ 0.5
C29A G50C	0.553
G38U G48A A70U	0.652
C33G C61A	0.607
C4G C29A	0.757
U16G C29U C31A C46U	0.716
U2C C4A U28C U53C	≤ 0.5

Variant	yeast fitness
U2C C30U U54A	≤ 0.5
C60G C66G A70C	≤ 0.5
U7G A70U	1.01
U16G C29G C49G A65U	≤ 0.5
C31A A42G C49G C62U	≤ 0.5
U16C U47A G68A	≤ 0.5
U16A G18A C31U	≤ 0.5
C4G G17A G56C C60G C66U	≤ 0.5
U32A A36U G44C A45G	0.516
A40G G44C U53C C55A A65U	≤ 0.5
C4U A20G C29G U32A C62A	≤ 0.5
C5A A14U C27U C49G A57G	≤ 0.5
G10U U26C G39A A65C	≤ 0.5
C46U C66U	1.02
U54A C61G A65U	≤ 0.5
A14U C30A	0.565
A40C A57G C61G	≤ 0.5
C5G G51A C62G	≤ 0.5
C22U G52A C61U	≤ 0.5
U35A A69C A70C	0.535
C5G U8C G41A	≤ 0.5
U3C C5G G17C C29U	≤ 0.5
C29G C30U A36C A40G	≤ 0.5
A40U C49A A57G C62U	≤ 0.5

Variant	yeast fitness
U8G G51A A65U	≤ 0.5
U28C G50U A65C	≤ 0.5
C11U C24G C33A A42G	≤ 0.5
U3C A20G U47C	0.686
A14U G17C C30G G41C A42C U47C G50A C62A	≤ 0.5
C24U U26G C30U G39C G67A A69U	≤ 0.5
C27A C30G G41C C61G C62U A69U	0.557
C22A C24U G58C C62G	≤ 0.5
G17A C33A	0.53
A42C G58A	0.951
C33U C34G A40G	0.625
G6A C11U A21C U28A C62U	≤ 0.5
U26G G63C C66U	≤ 0.5
U32G U35A A36G A57U	≤ 0.5
G12A C46A U47A	0.75
G48A A69U	0.961
C5U G17A A40U A42C C49A G56A	≤ 0.5
A57G U64C A65C	0.506
C11U C66U A69G	0.639
C4A C27G C31G	≤ 0.5
A37G C46U U59G	0.508
G9A C11U C27U A36G	≤ 0.5
G12C A14U C29U	≤ 0.5
G6C C22A A57U	≤ 0.5

Variant	yeast fitness
U7C C33A A40U A57C	0.662
A36C C66A	≤ 0.5
G12A C27A C29U A36G	≤ 0.5
A21C G25C U26G G50U G56A U59A A70C	0.541
C4A U19G U35C U53C	≤ 0.5
G48C C49U	0.787
C24A U59G C62U	≤ 0.5
G23C C55G	≤ 0.5
A20G G48C	1
C4U A14U G50C G51C G56A	≤ 0.5
C4U C24A A57G G68C	≤ 0.5
C11G C24G C27U C55U	0.55
C34U A45U	0.686
G9C C24A A45G C46G	0.597
U13C A57G	0.919
A36C C55U G68C	≤ 0.5
U2A U59A	0.917
G6A U13G A42C	0.711
C5G A20G A37G C46G A57C	≤ 0.5
G25A C34A A40U	≤ 0.5
C22A C30U C49U C66U	0.601
G25A A36C	0.52
C5U A45C C61G	0.536
G23C A37G A69C	0.548

Variant	yeast fitness
G18A U54C	0.646
C11A C31G C62G	0.506
U3A C5A C30G G38C C61A	0.655
C22U A42C A57C	≤ 0.5
U3C A43C A65U	0.604
G56C A57C C61G	≤ 0.5
G10A U16A U35G	≤ 0.5
U2C G50C	0.733
A14G C31U U35C A40G A65U	≤ 0.5
U7C C62G	0.61
U19C C31U C33G G41A C49G U54C G63A	≤ 0.5
G9C G56C	0.514
C31U U53G	0.644
C4U U8A G25C A43U C60G	≤ 0.5
C11G C31U G41C	≤ 0.5
C4U C30G A36U C55U	≤ 0.5
C4U G17A	0.973
U2C G10C	0.724
G12C A20U C33U C66U	≤ 0.5
C5U A15G A20U A42G G63C	0.65
C11U G39C G68C	≤ 0.5
U3A G6A U16A C24G A37U C49U G67A	≤ 0.5
C29A C31U C34A A36G G56C	≤ 0.5
